# Reference: ChEMBL document CHEMBL1124161, “4-Hydroxy-3-quinolinecarboxamides with antiarthritic and analgesic activities” (J Med Chem, 1988)
# Active and inactive are the calls of the source. The rule behind the calls is not given here.
# Key:
# [1] = test system: Mus musculus; assay: Analgesic activity against acetic acid induced writhing test in mouse after peroral administration; assay type: functional
# [2] = test system: Rattus norvegicus; assay: Anti-arthritis activity against adjuvant-induced arthritis in rats after peroral administration; assay type: functional
# In short: (§1)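 Groups of five male Lewis rats, 40–50 days old, given intraplantar injection in right hind paw of 0.6 mg Mycobacterium butyricum in 0.1 mL Bayol 55. Drug given in food from adjuvant day to day 17. Injected and noninjected hind paw volumes measured day 17 against normal controls. ED50 by least-squares curve fitting or Litchfield–Wilcoxon probit.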
# [3] = test system: Rattus norvegicus; assay: Antiinflammatory activity against carrageenan-induced foot edema in rat after peroral administration at 25 mg/kg; IA=Inactive; assay type: functional, organism-based; set-up: dose 25 mg/kg
# [4] = organism: Rattus norvegicus; assay: Antiarthritis activity against adjuvant-induced arthritis in rats; assay type: functional; in short: as §1
# [5] = Mus musculus, po, read-out: ED50
# [6] = Rattus norvegicus, po, read-out: ED50
SMILES,"ED50 [1, 5]",further results
O=C(Nc1nccs1)c1cnc2ccccc2c1O,> 10 mg/kg,
O=C(Nc1nccs1)c1cnc2ccc(Cl)cc2c1O,50 mg/kg,
CCC(OC(=O)C(C)(C)C)c1nc2c(C(F)(F)F)cccc2c(O)c1C(=O)Nc1nccs1 (centres undefined),,"ED50 [2, 6]: 15 mg/kg"
O=C(Nc1ccccn1)c1c(C(F)(F)F)nc2c(C(F)(F)F)cccc2c1O,> 20 mg/kg,
C[C@H](N)c1nc2c(C(F)(F)F)cccc2c(O)c1C(=O)Nc1nccs1,30 mg/kg,"ED50 [2, 6]: 7 mg/kg"
COc1cccc2c(O)c(C(=O)Nc3nccs3)cnc12,> 50 mg/kg,
CC(C)C(O)c1nc2c(C(F)(F)F)cccc2c(O)c1C(=O)Nc1ccccn1 (centres undefined),> 50 mg/kg,"ED50 [2, 6]: 5 mg/kg"
CCC(=O)OC(CC)c1nc2c(C(F)(F)F)cccc2c(O)c1C(=O)Nc1nccs1 (stereo in doubt; 104),,ED50 [1]: 15 mg/kg; ED50 [2]: 0.6 mg/kg
O=C(Nc1ncco1)c1c(C(Cl)Cl)nc2c(C(F)(F)F)cccc2c1O,> 25 mg/kg,ED50 [3]: inactive
O=C(Nc1ccccn1)c1cnc2c(C(F)(F)F)cccc2c1O,> 50 mg/kg,
CC(O)c1nc2c(C(F)(F)F)cccc2c(O)c1C(=O)Nc1ccccn1 (centres undefined),> 50 mg/kg,
CC(C)c1ccc2ncc(C(=O)Nc3nccs3)c(O)c2c1,25 mg/kg,
CC(C)Cc1nc2c(C(F)(F)F)cccc2c(O)c1C(=O)Nc1nccs1,30 mg/kg,
O=C(Nc1nccs1)c1cnc2ccc(C(F)(F)F)cc2c1O,40 mg/kg,
O=C(Nc1nccs1)c1c(C(Cl)Cl)nc2c(F)cccc2c1O,25 mg/kg,ED50 [3]: inactive
CCc1nc2c(C(F)(F)F)cccc2c(O)c1C(=O)Nc1ccccn1,18 mg/kg,
O=C(Nc1nccs1)c1c(C(F)(F)F)nc2cccc(C(F)(F)F)c2c1O,20 mg/kg,
O=C(Nc1nccs1)c1c(C(F)(F)C(F)(F)F)nc2c(C(F)(F)F)cccc2c1O,20 mg/kg,
O=C(Nc1nccs1)c1c(CCl)nc2c(C(F)(F)F)cccc2c1O,25 mg/kg,ED50 [3]: inactive
O=C(Nc1ncccn1)c1cnc2c(C(F)(F)F)cccc2c1O,50 mg/kg,
CCCc1nc2c(C(F)(F)F)cccc2c(O)c1C(=O)Nc1nccs1,15 mg/kg,
CC(C)(C)c1nc2c(C(F)(F)F)cccc2c(O)c1C(=O)Nc1nccs1,> 100 mg/kg,
CCC(OC(=O)c1ccccc1)c1nc2c(C(F)(F)F)cccc2c(O)c1C(=O)Nc1nccs1 (centres undefined),> 100 mg/kg,"ED50 [2, 6]: > 5 mg/kg"
COc1ccc2nc(C(F)(F)F)c(C(=O)Nc3nccs3)c(O)c2c1,30 mg/kg,
O=C(Nc1nccs1)c1c(C(F)(F)F)nc2c(F)cccc2c1O,5 mg/kg,
Cc1cc(NC(=O)c2c(C(F)(F)F)nc3c(C(F)(F)F)cccc3c2O)no1,> 50 mg/kg,
Cn1ccnc1NC(=O)c1cnc2c(C(F)(F)F)cccc2c1O,16 mg/kg,

SMILES,"ED50 [1, 5]",further results
CCc1nc2c(C(F)(F)F)cccc2c(O)c1C(=O)Nc1nccs1,3 mg/kg,
CCCC(=O)OC(CC)c1nc2c(C(F)(F)F)cccc2c(O)c1C(=O)Nc1nccs1 (centres undefined),4 mg/kg,"ED50 [2, 6]: 1.3 mg/kg"
O=C(Nc1nccs1)c1cnc2c(SC(F)(F)F)cccc2c1O,> 50 mg/kg,
CC(O)c1nc2ccccc2c(O)c1C(=O)Nc1nccs1 (centres undefined),> 100 mg/kg,"ED50 [2, 6]: > 5 mg/kg"
CC(C)c1nc2c(C(F)(F)F)cccc2c(O)c1C(=O)Nc1nccs1,5 mg/kg,
O=C(Nn1ccnn1)c1cnc2c(C(F)(F)F)cccc2c1O,> 50 mg/kg,
O=C(Nc1ccccn1)c1c(C(Cl)Cl)nc2c(C(F)(F)F)cccc2c1O,20 mg/kg,
O=C(Nc1nccs1)c1c(C(F)(F)F)nc2ccc(C(F)(F)F)cc2c1O,100 mg/kg,
Cc1nc2c(C(F)(F)F)cccc2c(O)c1C(=O)Nc1nccs1,4 mg/kg,
O=C(Nc1nccs1)c1cnc2c(Cl)cccc2c1O,100 mg/kg,
CC(C)[C@H](N)c1nc2c(C(F)(F)F)cccc2c(O)c1C(=O)Nc1nccs1,> 100 mg/kg,"ED50 [2, 6]: ≥ 5 mg/kg"
O=C(Nc1ncco1)c1cnc2c(C(F)(F)F)cccc2c1O,> 100 mg/kg,
O=C(Nc1nccs1)c1c(C(F)(F)F)nc2cc(Cl)ccc2c1O,> 25 mg/kg,
O=C(Nc1nccs1)c1c(C(F)(F)F)nc2c([S+]([O-])C(F)(F)F)cccc2c1O (centres undefined),20 mg/kg,
Cc1nc2c(C(F)(F)F)cccc2c(O)c1C(=O)Nc1ccccn1,5 mg/kg,
O=C(Nc1ccccc1)c1cnc2c(C(F)(F)F)cccc2c1O,> 50 mg/kg,
O=C(Nc1nccs1)c1cnc2cc(C(F)(F)F)ccc2c1O,100 mg/kg,
O=C(Nc1ncc[nH]1)c1cnc2c(C(F)(F)F)cccc2c1O,18 mg/kg,
CCC(O)c1nc2c(C(F)(F)F)cccc2c(O)c1C(=O)Nc1ccccn1 (centres undefined),20 mg/kg,"ED50 [2, 6]: ≥ 15 mg/kg"
CCC(O)c1nc2c(C(F)(F)F)cccc2c(O)c1C(=O)Nc1nccs1 (stereo in doubt; 91),,ED50 [1]: 1.8 mg/kg; ED50 [2]: 0.5 mg/kg
O=C(Nc1nccs1)c1c(C(F)(F)F)nc2ccc(Cl)cc2c1O,> 25 mg/kg,
CCc1nc2c(C(F)(F)F)cccc2c(O)c1C(=O)Nc1nccn1C,50 mg/kg,
O=C(Nc1nccs1)c1cnc2c(OC(F)(F)F)cccc2c1O,> 50 mg/kg,
O=C(Nc1nccs1)c1c(C(Cl)Cl)nc2ccccc2c1O,> 25 mg/kg,
Cn1nccc1NC(=O)c1cnc2c(C(F)(F)F)cccc2c1O,50 mg/kg,
CC(C)C(O)c1nc2c(C(F)(F)F)cccc2c(O)c1C(=O)Nc1nccs1 (centres undefined),20 mg/kg,ED50 [4]: 0.4 mg/kg
CCC(OC(=O)c1cccnc1)c1nc2c(C(F)(F)F)cccc2c(O)c1C(=O)Nc1nccs1 (centres undefined),> 20 mg/kg,"ED50 [2, 6]: > 1 mg/kg"

SMILES,"ED50 [1, 5]",further results
CCC(O)c1nc2c(C(F)(F)F)cccc2c(O)c1C(=O)Nc1nccs1 (stereo in doubt; 90),,ED50 [1]: >20 mg/kg; ED50 [2]: >5 mg/kg
O=C(Nc1nccs1)c1c(C(F)(F)F)nc2ccccc2c1O,8 mg/kg,
O=C(Nc1nccs1)c1c(C(F)F)nc2c(C(F)(F)F)cccc2c1O,5 mg/kg,
Cn1ccnc1NC(=O)c1c(C(Cl)Cl)nc2c(C(F)(F)F)cccc2c1O,> 25 mg/kg,ED50 [3]: inactive
O=C(Nc1nccs1)c1c(C(Cl)Cl)nc2ccc(Cl)cc2c1O,25 mg/kg,
CCC(=O)OC(CC)c1nc2c(C(F)(F)F)cccc2c(O)c1C(=O)Nc1nccs1 (stereo in doubt; 103),,ED50 [1]: >50 mg/kg; ED50 [2]: >5 mg/kg
CC[C@H](NC(C)=O)c1nc2c(C(F)(F)F)cccc2c(O)c1C(=O)Nc1nccs1,5 mg/kg,"ED50 [2, 6]: 1.5 mg/kg"
O=C(NC1=NCCS1)c1cnc2c(C(F)(F)F)cccc2c1O,15 mg/kg,
CCCC(O)c1nc2c(C(F)(F)F)cccc2c(O)c1C(=O)Nc1nccs1 (centres undefined),20 mg/kg,ED50 [4]: ≥ 20 mg/kg
O=C(Nc1nccs1)c1c(C(F)(F)F)nc2c(Cl)cccc2c1O,2 mg/kg,
O=C(Nc1nccs1)c1c(C(F)(F)F)nc2c(Cl)ccc(C(F)(F)F)c2c1O,> 50 mg/kg,
O=C(NC1CCCCC1)c1cnc2c(C(F)(F)F)cccc2c1O,> 50 mg/kg,
CCC(=O)OC(c1nc2c(C(F)(F)F)cccc2c(O)c1C(=O)Nc1nccs1)C(C)C (centres undefined),> 100 mg/kg,"ED50 [2, 6]: ≥ 5 mg/kg"
O=C(Nc1nccs1)c1c(C(F)(F)F)nc2c(SC(F)(F)F)cccc2c1O,4 mg/kg,
CCC(OC(=O)/C=C/c1ccccc1)c1nc2c(C(F)(F)F)cccc2c(O)c1C(=O)Nc1nccs1 (centres undefined),> 100 mg/kg,"ED50 [2, 6]: 10 mg/kg"
O=C(Nc1nc2ccccc2s1)c1c(C(Cl)Cl)nc2c(C(F)(F)F)cccc2c1O,> 25 mg/kg,ED50 [3]: inactive
O=C(Nc1ncco1)c1c(C(F)(F)F)nc2c(C(F)(F)F)cccc2c1O,> 100 mg/kg,
CC(Cl)c1nc2c(C(F)(F)F)cccc2c(O)c1C(=O)Nc1nccs1 (centres undefined),,ED50 ([1]; read-out: ED50): 25 mg/kg
O=C(Nc1nccs1)c1c(C(Cl)Cl)nc2cc(Cl)ccc2c1O,> 100 mg/kg,
CCc1nc2c(C(F)(F)F)cccc2c(O)c1C(=O)Nc1cc(C)on1,> 50 mg/kg,
CC(=O)OC(c1nc2c(C(F)(F)F)cccc2c(O)c1C(=O)Nc1nccs1)C(C)C (centres undefined),> 100 mg/kg,"ED50 [2, 6]: ≥ 5 mg/kg"
O=C(Nc1nccs1)c1c(C(Cl)Cl)nc2c(Cl)cccc2c1O,25 mg/kg,ED50 [3]: inactive
CC(O)c1nc2c(C(F)(F)F)cccc2c(O)c1C(=O)Nc1nccs1 (centres undefined),1.2 mg/kg,ED50 [4]: ≥ 5 mg/kg
CCc1nc2c(C(F)(F)F)cccc2c(O)c1C(=O)Nc1ncco1,15 mg/kg,
O=C(Nc1nccs1)c1c(C(F)(F)F)nc2cc(C(F)(F)F)ccc2c1O,5 mg/kg,
